Test results from publication PMC8428831 (Plant Biotechnology Journal, 2021).

Legend:
[1] = test system: methionine auxotroph E. coli transformed with AtCgS; assay type: cell-based; details: for Bacterial growth with external methionine / Bacterial growth without external methionine: 50 µM compound, M9 minimal media; for Bacterial growth with external methionine: methionine 40 mg/L; for Bacterial growth without external methionine: no methionine
In short: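 Methionine-auxotroph E. coli LE392 carrying pQE-30–AtCgS grown in M9 minimal medium with IPTG, with or without 40 mg/L methionine. Test compound at 50 µM final, or a concentration series, from a 50 mM DMSO stock; DMSO-only controls (0.1%). OD600 read every 20 min for about 1000 min at 37 °C with orbital shaking. Curve slopes from a linear fit; slope ratio versus DMSO, in duplicate.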

[2] = biological target: T1, CgS (Arabidopsis thaliana, UniProt P55217); experiment: Micro Scale Thermophoresis; assay type: binding
T1 sequence (P55217 69-563): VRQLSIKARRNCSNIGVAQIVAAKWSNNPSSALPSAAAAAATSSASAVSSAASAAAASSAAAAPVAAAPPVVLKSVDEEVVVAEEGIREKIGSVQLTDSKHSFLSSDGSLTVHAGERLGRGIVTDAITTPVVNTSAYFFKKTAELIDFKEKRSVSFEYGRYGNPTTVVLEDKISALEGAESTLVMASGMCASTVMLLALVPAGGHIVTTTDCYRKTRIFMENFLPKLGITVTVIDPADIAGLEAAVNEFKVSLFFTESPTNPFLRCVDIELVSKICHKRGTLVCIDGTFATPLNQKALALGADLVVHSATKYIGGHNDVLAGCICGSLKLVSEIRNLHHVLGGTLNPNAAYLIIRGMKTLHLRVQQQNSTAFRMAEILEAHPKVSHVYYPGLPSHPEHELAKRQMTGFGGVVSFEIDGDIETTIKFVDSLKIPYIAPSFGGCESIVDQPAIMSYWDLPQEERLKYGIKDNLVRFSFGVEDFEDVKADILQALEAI
In short: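 Purified recombinant AtCgS labelled with an amine-reactive fluorophore, 100 nM per capillary. Incubated with a dilution series of test compound and measured by microscale thermophoresis (Monolith NT.115). Baseline normalised to the mean of the three lowest concentrations. Signal fitted to a single-site binding model to give Kd.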

Structure (SMILES) | Bacterial growth with external methionine [1] | Bacterial growth without external methionine [1] | Bacterial growth curves, dose–response without external methionine ([1]; variable concentrations, M9, no methionine) | Bacterial growth curves, dose–response with external methionine ([1]; variable concentrations, M9, with methionine) | Kd [2] [µM]
C#CCC(N)C(=O)O (stereo not shown) [PAG, propargyl‐glycine, reference compound] | the cells grew in the presence of PAG | significantly inhibits cell growth | – | – | –
Cc1cc(O)nc(-c2cccc(NC(=O)c3c(O)cccc3F)c2)n1 [CGSI‐1, 2‐fluoro‐6‐hydroxy‐N‐(3‐(4‐hydroxy‐6‐methylpyrimidin‐2‐yl)phenyl)benzamide] | not active in its presence | active in the absence of methionine | clear dose–response behaviour | no effect | 29.4
